Source: ChEMBL document CHEMBL1134494, “2-Amino-6-arylsulfonylbenzonitriles as non-nucleoside reverse transcriptase inhibitors of HIV-1” (J Med Chem, 2001)

What was measured:
[1] = system: HeLa; experiment: Antiviral activity against V108I mutant virus in the HeLa MAGI assay.; format: functional, cell-based, Homo sapiens
How it was run: (§1)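 Isogenic recombinant HIV-1 strains carrying the listed RT mutations were tested against the test compounds in HeLa MAGI indicator cells. Beta-galactosidase was quantified by activation of a chemiluminescent substrate 3 days after infection. IC50 was the concentration inhibiting 50% of the HIV-1-induced beta-galactosidase signal relative to untreated controls. It was determined for each recombinant virus.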

[2] = system: HeLa; experiment: Antiviral activity against K103N/L100I mutant virus in the HeLa MAGI assay.; format: functional, cell-based, Homo sapiens; how it was run: as §1
[3] = system: HeLa; experiment: Antiviral activity against V106A mutant virus in the HeLa MAGI assay.; format: functional, cell-based, Homo sapiens; how it was run: as §1
[4] = system: HeLa; experiment: Antiviral activity against G190A mutant virus in the HeLa MAGI assay.; format: functional, cell-based, Homo sapiens; how it was run: as §1
[5] = system: HeLa; experiment: Antiviral activity against K103N/Y181C mutant virus in the HeLa MAGI assay.; format: functional, cell-based, Homo sapiens; how it was run: as §1
[6] = system: Human immunodeficiency virus 1; experiment: Antiviral activity against HIV-1 infected human MT-4 cells.; format: functional, organism-based; conditions: Human immunodeficiency virus 1, MT4
How it was run: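 HTLV-1-transformed MT4 cells were infected with HIV-1 strain 3B at 100× the amount giving a 50% drop in cell growth. They were cultured 5 days with a range of compound concentrations. IC50 is the concentration restoring 50% of infected-cell growth (cytopathic effect) relative to uninfected MT4 controls.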

[7] = system: HeLa; experiment: Antiviral activity against Y188C mutant virus in the HeLa MAGI assay.; format: functional, cell-based, Homo sapiens; how it was run: as §1
[8] = target: Human immunodeficiency virus type 1 reverse transcriptase (Human immunodeficiency virus 1, UniProt Q72547); experiment: Inhibitory activity against HIV-1 reverse transcriptase
How it was run: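 Recombinant HIV RT at 1 nM was combined with 40 nM Eu-chelate-labeled biotinylated DNA primer/RNA template and 100 nM Cy5-dUTP. Reactions were started with enzyme.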

[9] = system: HeLa; experiment: Antiviral activity against V106A/Y181C mutant virus in the HeLa MAGI assay.; format: functional, cell-based, Homo sapiens; how it was run: as §1
[10] = system: HeLa; experiment: Antiviral activity against K103N/P225H mutant virus in the HeLa MAGI assay.; format: functional, cell-based, Homo sapiens; how it was run: as §1
[11] = system: HeLa; experiment: Antiviral activity against V108I/Y181C mutant virus in the HeLa MAGI assay.; format: functional, cell-based, Homo sapiens; how it was run: as §1
[12] = system: HeLa; experiment: Antiviral activity against K103N/V108I mutant virus in the HeLa MAGI assay.; format: functional, cell-based, Homo sapiens; how it was run: as §1
[13] = system: HeLa; experiment: Antiviral activity against E138K mutant virus in the HeLa MAGI assay.; format: functional, cell-based, Homo sapiens; how it was run: as §1
[14] = system: HeLa; experiment: Antiviral activity against Y181C mutant virus in the HeLa MAGI assay.; format: functional, cell-based, Homo sapiens; how it was run: as §1
[15] = system: HeLa; experiment: Antiviral activity against K103N mutant virus in the HeLa MAGI assay.; format: functional, cell-based, Homo sapiens; how it was run: as §1
[16] = system: MT4; experiment: Cell culture cytotoxicity against MT-4 cells.; format: functional, cell-based; conditions: Homo sapiens
How it was run: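 MT4 cells were exposed to compound in parallel with the 5-day HIV-1 strain 3B cytopathic-effect assay. Compound-induced cytotoxicity is reported as the cell culture cytotoxicity IC50 (CCIC50).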

[17] = system: HeLa; experiment: Antiviral activity against wild-type HIV-1 in the HeLa MAGI assay.; format: functional, cell-based; conditions: Homo sapiens
How it was run: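 HeLa MAGI cells were infected with isogenic recombinant HIV-1. After 3 days, β-galactosidase was quantified by chemiluminescent substrate activation. IC50 is the concentration inhibiting 50% of the HIV-1-induced β-galactosidase signal relative to untreated controls.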

[18] = system: HeLa; experiment: Antiviral activity against P236L mutant virus in the HeLa MAGI assay.; format: functional, cell-based, Homo sapiens; how it was run: as §1

SMILES: N#Cc1c(N)cccc1S(=O)(=O)c1cc(Cl)cc(Cl)c1
- IC50 [1]: 47 nM
- IC50 [2]: 5500 nM
- IC50 [3]: 6.2 nM
- IC50 [4]: 84 nM
- IC50 [5]: > 50000 nM
- IC50 [6]: 70 nM
- IC50 [7]: 140 nM
- IC50 [8]: 30 nM
- IC50 [9]: 1800 nM
- IC50 [10]: 3800 nM
- IC50 [11]: 58000 nM
- IC50 [12]: 4000 nM
- IC50 [13]: 85 nM
- IC50 [14]: 50000 nM
- IC50 [15]: 8300 nM
- IC50 [16]: > 200000 nM
- IC50 [17]: 37 nM
- IC50 [18]: 2.5 nM

SMILES: Cc1ccnc2c1NC(=O)c1cccnc1N2C1CC1 [NEVIRAPINE]
- IC50 [1]: 340 nM
- IC50 [2]: 10000 nM
- IC50 [3]: ~10000 nM
- IC50 [4]: > 10000 nM
- IC50 [5]: > 50000 nM
- IC50 [7]: 2200 nM
- IC50 [9]: > 10000 nM
- IC50 [10]: 10000 nM
- IC50 [11]: > 10000 nM
- IC50 [12]: 21000 nM
- IC50 [13]: 72 nM
- IC50 [14]: > 10000 nM
- IC50 [15]: 7100 nM
- IC50 [17]: 89 nM
- IC50 [18]: 56 nM

SMILES: Cc1cc(C)cc(S(=O)(=O)c2cccc(N)c2C#N)c1
- IC50 [1]: 17 nM
- IC50 [2]: 3000 nM
- IC50 [3]: 2.4 nM
- IC50 [4]: 30 nM
- IC50 [5]: > 50000 nM
- IC50 [6]: 10 nM
- IC50 [7]: 210 nM
- IC50 [9]: 490 nM
- IC50 [10]: 3300 nM
- IC50 [11]: 13000 nM
- IC50 [12]: 4800 nM
- IC50 [13]: 17 nM
- IC50 [14]: 14000 nM
- IC50 [15]: 1100 nM
- IC50 [16]: > 200000 nM
- IC50 [17]: 11 nM
- IC50 [18]: 5 nM

SMILES: Cc1cc(Br)cc(S(=O)(=O)c2cccc(N)c2C#N)c1
- IC50 [1]: 11 nM
- IC50 [2]: 16000 nM
- IC50 [3]: 1.5 nM
- IC50 [4]: 31 nM
- IC50 [5]: > 50000 nM
- IC50 [6]: 20 nM
- IC50 [7]: 1700 nM
- IC50 [8]: 3 nM
- IC50 [9]: 77 nM
- IC50 [10]: 13000 nM
- IC50 [11]: 18000 nM
- IC50 [12]: 15000 nM
- IC50 [13]: 15 nM
- IC50 [14]: 10000 nM
- IC50 [15]: 970 nM
- IC50 [16]: 133000 nM
- IC50 [17]: 9 nM
- IC50 [18]: 11 nM

SMILES: N#Cc1c(N)cccc1S(=O)(=O)c1cccc2ccccc12
- IC50 [1]: 30 nM
- IC50 [2]: 1700 nM
- IC50 [3]: 5.4 nM
- IC50 [4]: 200 nM
- IC50 [5]: > 50000 nM
- IC50 [6]: 3320 nM
- IC50 [7]: 180 nM
- IC50 [8]: 1000 nM
- IC50 [9]: 230 nM
- IC50 [10]: 2800 nM
- IC50 [11]: 66000 nM
- IC50 [12]: 3500 nM
- IC50 [13]: 68 nM
- IC50 [14]: 29000 nM
- IC50 [15]: 2300 nM
- IC50 [16]: > 200000 nM
- IC50 [17]: 14 nM
- IC50 [18]: 2 nM

SMILES: Cc1cc(Cl)cc(S(=O)(=O)c2cccc(N)c2C#N)c1
- IC50 [1]: 17 nM
- IC50 [2]: 20000 nM
- IC50 [3]: 2.8 nM
- IC50 [4]: 40 nM
- IC50 [5]: > 50000 nM
- IC50 [6]: 30 nM
- IC50 [7]: 400 nM
- IC50 [8]: 5 nM
- IC50 [9]: 210 nM
- IC50 [10]: 19000 nM
- IC50 [11]: 13000 nM
- IC50 [12]: 33000 nM
- IC50 [13]: 15 nM
- IC50 [14]: 14000 nM
- IC50 [15]: 3600 nM
- IC50 [16]: > 200000 nM
- IC50 [17]: 15 nM
- IC50 [18]: 10 nM

SMILES: COc1cc(C)cc(S(=O)(=O)c2cccc(N)c2C#N)c1
- IC50 [1]: 29 nM
- IC50 [2]: 19000 nM
- IC50 [3]: 2.9 nM
- IC50 [4]: 87 nM
- IC50 [5]: > 50000 nM
- IC50 [6]: 50 nM
- IC50 [7]: 300 nM
- IC50 [8]: 10 nM
- IC50 [9]: 420 nM
- IC50 [10]: 7800 nM
- IC50 [11]: 14000 nM
- IC50 [12]: 16000 nM
- IC50 [13]: 29 nM
- IC50 [14]: 13000 nM
- IC50 [15]: 1800 nM
- IC50 [16]: 94000 nM
- IC50 [17]: 14 nM
- IC50 [18]: 8 nM

SMILES: N#Cc1c(N)cccc1Sc1cccc(Cl)c1
- IC50 [6]: 7400 nM
- IC50 [8]: 16000 nM
- IC50 [16]: 53000 nM

SMILES: N#Cc1c(N)cccc1Sc1ccccc1Cl
- IC50 [6]: 4100 nM
- IC50 [8]: 7200 nM
- IC50 [16]: 33000 nM

SMILES: Cc1cc(Cl)cc([S+]([O-])c2cccc(N)c2C#N)c1 (configuration not stated)
- IC50 [6]: 320 nM
- IC50 [8]: 520 nM
- IC50 [16]: > 200000 nM

SMILES: COc1cc(Sc2cccc(N)c2C#N)cc(C(F)(F)F)c1
- IC50 [6]: 5100 nM
- IC50 [8]: 13000 nM
- IC50 [16]: 9000 nM

SMILES: N#Cc1c(N)cccc1S(=O)(=O)c1ccccc1Cl
- IC50 [6]: 4100 nM
- IC50 [8]: 5900 nM
- IC50 [16]: > 200000 nM

SMILES: O=C1Nc2ccc(Cl)cc2[C@@](C#CC2CC2)(C(F)(F)F)O1 [EFAVIRENZ]
- IC50 [1]: 1.4 nM
- IC50 [2]: 1600 nM
- IC50 [3]: 1.5 nM
- IC50 [4]: 6.4 nM
- IC50 [5]: 42 nM
- IC50 [7]: 1.2 nM
- IC50 [9]: 3.3 nM
- IC50 [10]: 130 nM
- IC50 [11]: 3.3 nM
- IC50 [12]: 74 nM
- IC50 [13]: 0.8 nM
- IC50 [14]: 1.8 nM
- IC50 [15]: 24 nM
- IC50 [17]: 0.9 nM
- IC50 [18]: 0.5 nM

SMILES: Cc1cccc(Sc2cccc(N)c2C#N)c1
- IC50 [6]: 6100 nM
- IC50 [8]: 960 nM
- IC50 [16]: 79000 nM

SMILES: N#Cc1ccc([S+]([O-])c2cccc(N)c2C#N)cc1 (configuration not stated)
- IC50 [6]: > 200000 nM
- IC50 [8]: > 23000 nM
- IC50 [16]: > 200000 nM

SMILES: COc1ccccc1S(=O)(=O)c1cccc(N)c1C#N
- IC50 [6]: 600 nM
- IC50 [8]: 1400 nM
- IC50 [16]: 146000 nM

SMILES: N#Cc1c(N)cccc1[S+]([O-])c1ccccc1Br (configuration not stated)
- IC50 [6]: 39200 nM
- IC50 [8]: > 19000 nM
- IC50 [16]: 168000 nM

SMILES: Cc1ccccc1S(=O)(=O)c1cccc(N)c1C#N
- IC50 [6]: 2300 nM
- IC50 [8]: 4500 nM
- IC50 [16]: > 200000 nM
